How the values were obtained:
[1] = molecular target: CYP2C9 (Homo sapiens, UniProt P11712); test: Inhibition of CYP2C9 (unknown origin) at 10 uM relative to control; format: ADME
Procedure, shortened: (§1)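 CYP isoenzyme inhibition is measured at 10 μM compound. Result is given as % inhibition.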

[2] = molecular target: CYP2D6 (Homo sapiens, UniProt P10635); test: Inhibition of CYP2D6 (unknown origin) at 10 uM relative to control; format: ADME; procedure, shortened: as §1
[3] = molecular target: T1, 5-hydroxytryptamine receptor 3A (Cavia porcellus) (UniProt O70212); details: Ileum, filed as antagonist
T1 sequence (whole entry): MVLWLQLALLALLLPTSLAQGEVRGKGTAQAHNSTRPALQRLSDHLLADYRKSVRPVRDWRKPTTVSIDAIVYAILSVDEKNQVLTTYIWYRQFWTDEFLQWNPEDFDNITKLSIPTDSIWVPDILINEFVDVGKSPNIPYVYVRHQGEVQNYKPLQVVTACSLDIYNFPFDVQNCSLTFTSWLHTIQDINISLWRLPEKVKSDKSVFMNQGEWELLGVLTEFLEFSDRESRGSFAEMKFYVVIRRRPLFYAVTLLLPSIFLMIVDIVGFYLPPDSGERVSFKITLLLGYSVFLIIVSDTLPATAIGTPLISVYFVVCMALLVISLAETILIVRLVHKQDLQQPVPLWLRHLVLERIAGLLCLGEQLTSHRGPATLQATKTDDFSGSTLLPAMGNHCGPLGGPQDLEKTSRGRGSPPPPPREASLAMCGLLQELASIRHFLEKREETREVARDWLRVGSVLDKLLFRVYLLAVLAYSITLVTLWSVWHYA

CYP2D6, sequence (P10635 whole entry): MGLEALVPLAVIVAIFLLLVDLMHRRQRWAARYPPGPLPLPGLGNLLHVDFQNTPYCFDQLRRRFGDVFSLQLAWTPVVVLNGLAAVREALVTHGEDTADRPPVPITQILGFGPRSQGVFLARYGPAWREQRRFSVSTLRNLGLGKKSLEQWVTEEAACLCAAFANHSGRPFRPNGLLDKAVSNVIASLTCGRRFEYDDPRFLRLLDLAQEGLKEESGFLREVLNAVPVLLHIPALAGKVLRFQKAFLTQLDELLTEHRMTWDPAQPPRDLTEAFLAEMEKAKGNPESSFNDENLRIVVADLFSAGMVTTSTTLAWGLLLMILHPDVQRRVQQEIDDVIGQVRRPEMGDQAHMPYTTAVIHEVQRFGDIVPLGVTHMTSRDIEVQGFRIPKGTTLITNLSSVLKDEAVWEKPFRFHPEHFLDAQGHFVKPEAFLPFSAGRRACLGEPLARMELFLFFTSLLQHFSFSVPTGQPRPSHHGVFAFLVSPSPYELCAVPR
CYP2C9, sequence (P11712 whole entry): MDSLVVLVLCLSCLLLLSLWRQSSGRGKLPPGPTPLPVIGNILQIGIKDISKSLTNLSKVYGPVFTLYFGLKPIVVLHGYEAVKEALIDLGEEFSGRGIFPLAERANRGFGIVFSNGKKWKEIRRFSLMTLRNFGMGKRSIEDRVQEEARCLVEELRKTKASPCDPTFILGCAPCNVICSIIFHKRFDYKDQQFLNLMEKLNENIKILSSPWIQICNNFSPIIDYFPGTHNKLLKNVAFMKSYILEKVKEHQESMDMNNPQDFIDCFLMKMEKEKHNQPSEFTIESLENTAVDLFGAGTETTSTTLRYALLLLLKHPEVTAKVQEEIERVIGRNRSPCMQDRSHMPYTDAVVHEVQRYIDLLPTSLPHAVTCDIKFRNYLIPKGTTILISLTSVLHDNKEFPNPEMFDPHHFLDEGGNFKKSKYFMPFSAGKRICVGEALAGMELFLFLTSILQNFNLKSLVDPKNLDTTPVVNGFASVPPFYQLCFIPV

Compound | inhibition at 10 µM [1] | inhibition at 10 µM [2] | pD2 [3]
O=S(=O)(c1cccc(F)c1)n1ccc2c(N3CCNCC3)nc3ccccc3c21 | < 25% | < 25% | 
Cc1nccn1CC1CCc2c(c3ccccc3n2C)C1=O (stereo not drawn) |  |  | 6.43
